Here are results for 23 compounds from ChEMBL document CHEMBL5329223, “Newly synthesized 6-substituted piperazine/phenyl-9-cyclopentyl containing purine nucleobase analogs act as potent anticancer agents and induce apoptosis via inhibiting Src in hepatocellular carcinoma cells” (RSC Med Chem, 2023).

Calls of active or inactive are those of the source. No cut-off for these calls is given here.

Holding throughout (type): functional, cell-based
Assay [1] concerns Huh-7. Briefly: Cytotoxicity against human Huh-7 cells assessed as cell growth inhibition incubated for 72 hrs by SRB assay. The following applies: for IC50: Huh-7, 72 h. In a few lines: (§1)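 Cells seeded at 1000–3000 per well, treated after 24 h with 2.5–40 μM (40, 20, 10, 5, 2.5 μM) for 72 h, in duplicate or triplicate; DMSO negative control. Fixed with 10% TCA 1 h at 4 °C, stained with 0.4% SRB in 1% acetic acid, dye solubilized in 10 mM TBS, A515 read; OD normalized to DMSO control, IC50 from growth-inhibition curves.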
In general terms: In SRB staining, fixed cells bind dye roughly in proportion to their protein.

In assay [2] the test system is MCF7. Briefly: Cytotoxicity against human MCF7 cells assessed as cell growth inhibition incubated for 72 hrs by SRB assay. The following applies: for IC50: MCF7, 72 h. The method, boiled down: as §1
The test system of assay [3] is HCT-116. Description: Cytotoxicity against human HCT-116 cells assessed as cell growth inhibition incubated for 72 hrs by SRB assay. As to conditions: for IC50: HCT-116, 72 h. In a few lines: as §1
Assay [4] has as its system Mahlavu. Description: Cytotoxicity against human Mahlavu cells assessed as cell growth inhibition incubated for 72 hrs by SRB assay. The method, boiled down:
as §1

For assay [5], the system named is SNU-475. Description: Cytotoxicity against human SNU-475 cells assessed as cell growth inhibition incubated for 72 hrs by SRB assay. As to conditions: SNU-475, 72 h. In a few lines: as §1
The subject of assay [6] is SNU-423. Description: Cytotoxicity against human SNU-423 cells assessed as cell growth inhibition incubated for 72 hrs by SRB assay. The following applies: SNU-423, 72 h. In a few lines: as §1
Assay [7] in a line: Cytotoxicity against human FOCUS cells assessed as cell growth inhibition incubated for 72 hrs by SRB assay. The method, boiled down:
as §1

Assay [8] deals with PLC. Description: Cytotoxicity against human PLC cells assessed as cell growth inhibition incubated for 72 hrs by SRB assay. In a few lines: as §1
Assay [9] has as its system SNU-182. Description: Cytotoxicity against human SNU-182 cells assessed as cell growth inhibition incubated for 72 hrs by SRB assay. The following applies: for IC50: SNU-182, 72 h. In a few lines: as §1
For assay [10], the system named is SNU-398. Briefly: Cytotoxicity against human SNU-398 cells assessed as cell growth inhibition incubated for 72 hrs by SRB assay. The following applies: SNU-398, 72 h. In a few lines: as §1
Assay [11] relates to SNU-449. Description: Cytotoxicity against human SNU-449 cells assessed as cell growth inhibition incubated for 72 hrs by SRB assay. The following applies: SNU-449, 72 h. In a few lines:
as §1

For assay [12], the system named is Hep 3B2. Briefly: Cytotoxicity against human Hep3B cells assessed as cell growth inhibition incubated for 72 hrs by SRB assay. The method, boiled down:
as §1

Assay [13] deals with SNU-387. Briefly: Cytotoxicity against human SNU-387 cells assessed as cell growth inhibition incubated for 72 hrs by SRB assay. The following applies: SNU-387, 72 h. The method, boiled down: as §1
Assay [14] deals with HepG2. Briefly: Cytotoxicity against human HepG2 cells assessed as cell growth inhibition incubated for 72 hrs by SRB assay. The following applies: HepG2, 72 h. In a few lines:
as §1

In assay [15] the test system is Mahlavu. Briefly: Upregulation of intracellular ATP level in human Mahlavu cells at 5 uM incubated for 72 hrs by Kinase Glo assay. In a few lines: (§2)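 Huh7 and Mahlavu cells grown 24 h, then treated with 5 μM for 72 h. Lysates protein-normalized by Bradford; ATP read by Kinase-Glo Plus luminescence per kit protocol. Staurosporine positive control, DMSO negative control.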

Assay [16] deals with Huh-7. Description: Upregulation of intracellular ATP level in human Huh-7 cells at 5 uM incubated for 72 hrs by Kinase Glo assay. The method, boiled down:
as §2
(In Kinase-Glo more light means more ATP remaining.)

As usually defined, the IC50 is the concentration that inhibits the measured activity by half. In the case of `c1ccc(-c2ncnc3c2ncn3C2CCCC2)cc1`, the results for the IC50 in assay [1], in [2] and in [3] were 12.8 µM, 15.7 µM and 13.9 µM, respectively.

For `COc1ccc(S(=O)(=O)N2CCN(c3ncnc4c3ncn4C3CCCC3)CC2)cc1`, the IC50 in assay [1] worked out at 7.1 µM; in assay [2], 8.6 µM; in assay [4], 9 µM; in assay [5], 57.5 µM; in [6] it was 6.8 µM; in assay [7], 10.1 µM. Also, the IC50 in assay [8] amounted to 84.6 µM; in assay [10], 6.9 µM; in assay [3], 10.4 µM; in [11] it was 20 µM; in [12], 71.8 µM; in [13], 15.8 µM. Besides, the half-inhibitory concentration (IC50) in assay [14] is 2.7 µM. The “growth inhibition (GI)” value in [9] is “inactive”.

For `Clc1ccc(N2CCN(c3ncnc4c3ncn4C3CCCC3)CC2)cc1Cl`, the IC50 amounted to 0.04 µM in assay [1]; 0.16 µM in assay [2]; 0.1 µM in assay [4]; 2.5 µM in assay [5]; 9.9 µM in [6]; 0.5 µM in [7]. Also, the IC50 in assay [8] was 7 µM; in [9], 65 µM; in assay [10] it was 0.2 µM; in assay [3], 0.04 µM; in [11] it was under 0.1 µM; in assay [12], 0.03 µM. Further, the IC50 in [13] came to 20 µM; in assay [14] it was 0.02 µM.

Consider `O=S(=O)(c1ccc(Br)cc1)N1CCN(c2ncnc3c2ncn3C2CCCC2)CC1`, for which the IC50 in assay [1] was 8 µM; in assay [2], 6.5 µM; in [4], 20.5 µM; in assay [5] it was 9 µM; in [6], 10.5 µM; in assay [7], 15.9 µM. In addition, the IC50 in assay [8] worked out at 9.2 µM; in assay [9], 60.6 µM; in assay [10], 4 µM; in assay [3], 8.4 µM; in assay [11], 8.5 µM; in [12] it was 4.3 µM. Besides, the half-maximal inhibitory concentration (IC50) is 15.9 µM in assay [13] and 6.3 µM in [14].

`O=S(=O)(c1ccc(F)cc1)N1CCN(c2ncnc3c2ncn3C2CCCC2)CC1`: the IC50 came to 9 µM in [1]; 5.2 µM in assay [2]; 11.4 µM in assay [4]; 21.6 µM in [5]; 9.5 µM in [6]; 12.6 µM in [7]. Moreover, the IC50 in [8] came to 15.4 µM; in assay [9] it was 47.9 µM; in assay [10] it was 8 µM; in [3], 12 µM; in assay [11] it was 16.3 µM; in [12] it was 6.1 µM. For the same compound, the figures for the IC50 in assay [13] and in assay [14] were 11.1 µM and 4.8 µM, respectively.

For the compound `O=S(=O)(c1ccc(Cl)cc1)N1CCN(c2ncnc3c2ncn3C2CCCC2)CC1`, the figures for the IC50 in assay [1], in assay [2] and in assay [3] were 34.4 µM, 10.5 µM and 44.8 µM, respectively.

As for `OC[C@H]1O[C@@H](n2cnc3c2N=CNC[C@H]3O)C[C@@H]1O`, the “growth inhibition (GI)” value in [1], in [2] and in assay [3] was “inactive” each time.

Regarding `Fc1ccc(-c2ncnc3c2ncn3C2CCCC2)cc1`, the IC50 was found to be 6.7 µM in assay [1], 15.6 µM in assay [2] and 6.1 µM in assay [3].

For `Cc1ccc(N2CCN(c3ncnc4c3ncn4C3CCCC3)CC2)cc1`, the concentration for half-maximal inhibition (IC50) came to 1.4 µM in assay [1]; 6.4 µM in assay [2]; 4.2 µM in [4]; 17.7 µM in assay [5]; 17.5 µM in assay [6]; 5 µM in assay [7]. The IC50 in assay [8] was determined as 20.7 µM; in assay [9], 61 µM; in assay [10], 1.9 µM; in [3], 1.9 µM; in assay [11], 17 µM; in assay [12], 3.1 µM. Besides, the IC50 in assay [13] came to 88 µM; in assay [14], 0.9 µM.

As for `COc1ccc(-c2ncnc3c2ncn3C2CCCC2)cc1`, the results for the IC50 in assay [1], in assay [2] and in assay [3] were 10.6 µM, 19.5 µM and 39 µM, respectively.

Take `FC(F)(F)c1ccc(-c2ncnc3c2ncn3C2CCCC2)cc1`: the concentration for half-maximal inhibition (IC50) was determined as 29.8 µM in assay [1], 20.3 µM in assay [2] and 6 µM in assay [3].

`CN[C@@H]1C[C@H]2O[C@@](C)([C@@H]1OC)n1c3ccccc3c3c4c(c5c6ccccc6n2c5c31)C(=O)NC4`: the result in [15] and in [16] was inactive.

As for `Cc1ccc(S(=O)(=O)N2CCN(c3ncnc4c3ncn4C3CCCC3)CC2)cc1`, the IC50 in [1] worked out at 49 µM; in assay [2] it was 171 µM; in assay [3] it was 197 µM.

On to `Nc1nc(Cl)nc2c1ncn2[C@H]1C[C@H](O)[C@@H](CO)O1` [CLADRIBINE], for which the IC50 in [1] was 0.6 µM; in assay [4] it was under 0.1 µM; in [5] it was 2.5 µM; in assay [6], 6.7 µM; in assay [7] it was under 0.1 µM; in assay [8], 9.1 µM. For the same compound, the IC50 in [9] is 23.3 µM; in [10], under 0.1 µM; in assay [3], under 0.1 µM; in assay [11] it was 37.3 µM; in [12] it was 0.1 µM; in assay [13], 7.1 µM. In [14], the IC50 worked out at 0.4 µM.

Take `Brc1ccc(-c2ncnc3c2ncn3C2CCCC2)cc1`: the results for the half-inhibitory concentration (IC50) in assay [1] and in assay [2] were 16 µM and 56.1 µM, respectively. The inhibition entry in [3] is “inactive”.

As to `Cc1ccc(-c2ncnc3c2ncn3C2CCCC2)cc1`, the values for the IC50 in assay [1], in assay [2] and in [3] were 23.8 µM, 17.7 µM and 22.4 µM, respectively.

For `FC(F)(F)Oc1ccc(-c2ncnc3c2ncn3C2CCCC2)cc1`, the values for the IC50 in assay [1], in assay [2] and in assay [3] were 15.1 µM, 24 µM and 26.3 µM, respectively.

Turning to `O=S(=O)(c1ccc(C(F)(F)F)cc1)N1CCN(c2ncnc3c2ncn3C2CCCC2)CC1`, the IC50 in [1] amounted to 12.3 µM; in [2] it was 12.7 µM; in assay [3], 32.4 µM.

As for `CC(C)c1ccc(S(=O)(=O)N2CCN(c3ncnc4c3ncn4C3CCCC3)CC2)cc1`, the IC50 worked out at 14.7 µM in [1], 17.2 µM in assay [2] and 11.5 µM in [3].

`CC(C)(C)c1ccc(-c2ncnc3c2ncn3C2CCCC2)cc1`: the IC50 in assay [1] came out at 6.3 µM; in [2] it was 12.6 µM; in assay [4] it was 4 µM; in assay [5], 12.3 µM; in assay [6], 4 µM; in assay [7] it was 2 µM. The IC50 in assay [8] came to 3.4 µM; in assay [9] it was 12.2 µM; in assay [10] it was 1.8 µM; in assay [3] it was 6.6 µM; in assay [11] it was 6.9 µM; in assay [12] it was 6.7 µM. Besides, the concentration for half-maximal inhibition (IC50) was 2 µM in assay [13] and 2.7 µM in assay [14].

With `O=S(=O)(c1ccccc1)N1CCN(c2ncnc3c2ncn3C2CCCC2)CC1`, the half-inhibitory concentration (IC50) in assay [1] is 13.1 µM; in assay [2], 11.2 µM; in [3], 12 µM.

Consider `Clc1ccc(-c2ncnc3c2ncn3C2CCCC2)cc1`, for which the IC50 in assay [1] is 15.6 µM. In addition, the “growth inhibition (GI)” value in [2] and in assay [3] was “inactive” each time.

With `Nc1nc(F)nc2c1ncn2[C@@H]1O[C@H](CO)[C@@H](O)[C@@H]1O` [FLUDARABINE], the IC50 in assay [1] came out at 24.4 µM; in assay [4] it was 14.2 µM; in [5], 41.5 µM; in [6], 32.6 µM; in [7] it was 13.7 µM; in [8], 41.7 µM. The IC50 amounted to 37.2 µM in assay [9]; 0.2 µM in assay [10]; 8.3 µM in assay [3]; 25.1 µM in [11]; 27.8 µM in assay [12]; 33.8 µM in [13]. In addition, in [14], the half-maximal inhibitory concentration (IC50) was 17 µM.
